Bioassay records deposited in PubChem by several laboratories.
PLCb3 inh: PLC-beta3 (human) inhibition, primary screen | Q01970 | Purified PLC-beta3, fluorogenic substrate, fluorescence | inhibition, % at 12.2 µM | 0.18% of 370,000 active; in the data active = inhibition above about 11%;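 note: 0% = median of compound wells on plate and 100% = full blocker control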
PLCg1 inh: blocks human PLC-gamma1 enzyme activity. 0.84% of 370,000 active. purified PLC-gamma1, fluorogenic substrate, fluorescence. inhibition, % at 12.2 µM; in the data active = inhibition above about 9.5%
UCH37 inh: inhibitors of human deubiquitinating enzyme UCH37; purified proteasome/UCH37, Ub-AMC cleavage fluorescence; Q9Y5K5; 0.33% of 330,000 active; inhibition, % (test concentration not listed);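 active = mean inhibition over replicate wells above about 20%, limit read from the data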;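 note: 0% = compound-free wells with enzyme and 100% = wells lacking proteasome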
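Reagent: Ub-AMC substrate; assay system: Proteasome-associated human UCH37 deubiquitinase; controls: no-proteasome and no-compound wells; read-out: % inhibition of Ub-AMC cleavage fluorescence; timing: 30 min preincubation with enzyme, 25 min cleavage at room temperature; signal: AMC fluorescence from Ub-AMC cleavage, excitation 355 nm, emission 460 nm; buffer or medium: Tris-HCl pH 7.4 plus ovalbumin, ATP-MgCl2, DTT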
Rpn11 block: Rpn11 (human) deubiquitinase inhibition | O00487 | human 26S proteasome, Ub4-pepOG fluorescence polarization; 20S core pre-blocked with epoxomicin | inhibition, % at 20 µM | 0.59% of 360,000 active;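 active = inhibition at 20 µM, scaled to each plate's controls, above about 33%, limit read from the data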
The depositor's hits bear a star; ! = not active in a repeat. A selection: hits, their analogues and other compounds. The true share with any hit is near 1.7%.

`O=c1[nH]ncc(NN=Cc2ccncc2)c1Cl` gave UCH37 inh 5.8.
COc1ccc(C(=O)Oc2c(C)occc2=O)cc1OC was read as PLCb3 inh -0.7, PLCg1 inh -0.9, UCH37 inh 4.5 and Rpn11 block 2.0.
`COCCCn1c(=N)c(C(N)=S)cc2c(=O)n3cccc(C)c3nc21` gave PLCb3 inh inactive, PLCg1 inh -337.2, UCH37 inh -30.8 and Rpn11 block 12.2.
For O=C(O)COc1ccccc1C=NNC(=O)CSc1nc2ccccc2c(=O)n1-c1ccccc1 the results were UCH37 inh 1.3.
Screening CC1N(C)c2cccc3cccc(c23)N1C returned PLCb3 inh -324.4, PLCg1 inh -267.3, UCH37 inh inactive and Rpn11 block 71.2*.
CC(CC(=O)NC(C)c1ccccc1)=NNC(N)=S (stereo not drawn) was read as UCH37 inh 1.7.
`Cc1c(NC(=O)CN2CC(C)OC(C)C2)c(=O)n(-c2ccccc2)n1C` (stereo not drawn) gave PLCb3 inh 1.9, PLCg1 inh 14.3*!, UCH37 inh 2.1 and Rpn11 block -4.6.
`CCCN(CC(=O)Nc1cccc(Br)c1)CC(=O)Nc1ccc(F)c(F)c1F` gave PLCb3 inh 11.3*, PLCg1 inh 9.1, UCH37 inh 4.8 and Rpn11 block 3.2.
For Nc1c(N(CCC2=CCCCC2)C(=O)COc2ccc(F)cc2)c(=O)[nH]c(=O)n1Cc1ccccc1 the results were UCH37 inh 24.2* and Rpn11 block 3.1.
Screening COc1ccc(OC)c(S(=O)(=O)NN=Cc2cn(CC(N)=O)c3ccccc23)c1 returned UCH37 inh 3.9.
`Cc1ccc(NC(=O)CN2C(=O)N/C(=C/c3cccn3-c3ccc(C(=O)O)cc3)C2=O)cc1` gave PLCb3 inh -5.0, PLCg1 inh 2.7 and UCH37 inh 21.0*.
For CCCCOC(=O)c1cc(-c2ccc(C=Nn3cnnc3)o2)ccc1Cl the results were UCH37 inh -90.7.
For O=C(NC1=C(Nc2ccc(F)cc2)C(=O)c2ccccc2C1=O)c1ccc(Cl)cc1 the results were PLCb3 inh 5.6, PLCg1 inh 2.7, UCH37 inh 20.9* and Rpn11 block 2.7.
O=C1C2C3C=CC(C3)C2C(=O)N1c1cccc(N2C(=O)C3C4C=CC(C4)C3C2=O)n1 (stereo not drawn) was read as PLCb3 inh -10.9, PLCg1 inh -3.0, UCH37 inh -0.2 and Rpn11 block -2.4.
For CCC(=NNc1ccc([N+](=O)[O-])cc1)c1ccccc1 the results were UCH37 inh -2.7.
For CC1=NN(c2ccccc2)C(=O)/C1=C\c1ccc(Oc2ccc([N+](=O)[O-])cc2[N+](=O)[O-])cc1 the results were PLCb3 inh 4.5, PLCg1 inh 19.8*, UCH37 inh 6.5 and Rpn11 block 12.5.
`O=C(c1ccco1)N1CCN(C(=O)c2cc(-c3ccccc3)nc3ccccc23)CC1` gave PLCb3 inh -3.3, PLCg1 inh -1.0, UCH37 inh 3.6 and Rpn11 block 1.8.
`CCCSC1=N/C(=C\c2ccc([N+](=O)[O-])o2)C(=O)S1` gave PLCb3 inh -19.6, PLCg1 inh 0.5, UCH37 inh 3.5 and Rpn11 block 53.4*.
CC(=O)c1sc2nc(CSc3nnnn3-c3ccccc3)[nH]c(=O)c2c1C was read as PLCb3 inh -109.4, PLCg1 inh -70.8 and UCH37 inh -6.7.
For Cc1ccc(C(=O)OCC(=O)Nc2cccc(Br)c2)s1 the results were PLCb3 inh 1.0, PLCg1 inh 2.1 and Rpn11 block -6.3.
Screening CCCCn1c(N)c(Sc2ccccc2[N+](=O)[O-])c(=O)[nH]c1=O returned PLCb3 inh -1.8, PLCg1 inh 4.3, UCH37 inh 8.4 and Rpn11 block 0.7.
`CC(Sc1nnc(-c2ccccc2)c(-c2ccccc2)n1)C(=O)NCC1CCCO1` (stereo not drawn) gave PLCb3 inh -1.2, PLCg1 inh 12.2*, UCH37 inh -0.4 and Rpn11 block -0.7.
For COc1cc([N+](=O)[O-])cc(C=NNC(=O)C(C)Nc2ccccc2C)c1O (stereo not drawn) the results were UCH37 inh 20.2*.
`Cn1c(SCC(=O)NC2CCCCC2)nnc1-c1cccnc1` gave PLCb3 inh -6.6, PLCg1 inh -1.1, UCH37 inh 3.6 and Rpn11 block 6.4.
CC(C)(C)c1cc[n+](-c2[nH]c(=O)sc2C=N/N=C(\[O-])c2cccnc2)cc1 was read as UCH37 inh 21.3*.
`COc1ccc(-n2cc(-c3ccc(C)cc3)[n+]3c2SCC3)cc1` gave PLCb3 inh 0.9, PLCg1 inh -0.6, UCH37 inh 34.6* and Rpn11 block -9.0.
For CC(=O)Oc1ccccc1/C=C/c1nc2ccccc2c(=O)o1 the results were PLCb3 inh -167.2, PLCg1 inh -121.5, UCH37 inh -2.0 and Rpn11 block 25.7.
Screening O=C(COC(=O)c1ccc([N+](=O)[O-])o1)NCc1ccc(F)cc1 returned PLCb3 inh -7.1, PLCg1 inh 1.2, UCH37 inh 24.6* and Rpn11 block 2.1.
`N#Cc1c(N=C/C=C/c2ccccc2)sc2c1CCCC2` gave UCH37 inh 6.0.
`O=C(CSc1nc(-c2ccccc2)nc2c1Cc1ccccc1O2)Nc1ccc(C(=O)O)cc1` gave PLCb3 inh -6.4, PLCg1 inh 3.2, UCH37 inh 16.2 and Rpn11 block 51.4*.
For O=C(/C=C/c1ccc(Cl)cc1)NC(=S)Nc1ccc(C(=O)O)cc1 the results were PLCb3 inh 0.4, PLCg1 inh 10.8*, UCH37 inh 6.0 and Rpn11 block -6.8.
`CN1CCN(CC#CC(C)(O)C2CC3C=CC2C3)CC1` (stereo not drawn) gave PLCb3 inh 1.9, PLCg1 inh 3.1, UCH37 inh 22.9* and Rpn11 block 7.5.
Screening CC1=NN(C(=O)CSCc2ccccc2)C(O)(c2ccc(F)cc2)C1 (stereo not drawn) returned PLCb3 inh -0.8, PLCg1 inh 2.4, UCH37 inh 21.8* and Rpn11 block 2.2.
`CCOC(=O)N1CCN(c2cc(NCCC(=O)O)c3c4c(onc24)-c2ccccc2C3=O)CC1` gave UCH37 inh 26.8*.
CC1(C(=O)NS(=O)(=O)Cc2cccc(Cl)c2)CCN1C(=O)CCc1ccccc1 (stereo not drawn) was read as PLCb3 inh -7.1, PLCg1 inh -2.9 and Rpn11 block -6.2.
CCCN(CC(=O)Nc1cccc(S(N)(=O)=O)c1)CC(=O)Nc1ccc(F)c(F)c1F was read as PLCb3 inh -4.4, PLCg1 inh 3.3, UCH37 inh 3.0 and Rpn11 block -0.6.
For O=c1oc(/C=C/c2ccc([N+](=O)[O-])s2)nc2ccccc12 the results were UCH37 inh 2.3 and Rpn11 block 80.6*.
`O=C(CSc1nc(-c2ccccc2)nc2ccccc12)Nc1cccc(C(=O)O)c1` gave PLCb3 inh 0.3, PLCg1 inh 0.1, UCH37 inh 6.4 and Rpn11 block 2.9.
`O=C(CSc1nc(-c2ccc(F)cc2)nc2c1Cc1ccccc1O2)Nc1ccc(C(=O)O)cc1` gave PLCb3 inh -0.9, PLCg1 inh 0.6, UCH37 inh 15.1 and Rpn11 block 162.6*.
